High-throughput results as filed in PubChem BioAssay.
An excerpt weighted towards active compounds, which were near 3.8% of everything screened.
RGS4 act: RGS4 potentiation or activation; HEK293 M3R/inducible RGS4, carbachol calcium flux Fluo4; active compounds read low; B-score at 10 µM; actives 0.92% (n = 310,000); AID 463111;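 active = B-score of the integrated calcium signal more than 4 SD below the library mean, with starting fluorescence not abnormally high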;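 also: negative B-score means reduced calcium response which marks RGS4 activation or potentiation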
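Assay system: Inducible-RGS4 HEK293 cells carrying M3 receptor | Schedule: Compound preincubation 20 min at room temperature before agonist | Signal: Kinetic calcium fluorescence imaging with Fluo4-AM dye, 2 µM | Read-out basis: B score from integrated fluorescence ratio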
Lipid droplet: modulators of hepatic lipid droplet formation. AML12 mouse hepatocytes, oleate lipid droplets, BODIPY imaging. inhibition, % at 6.5 µM. actives 0.4% (n = 240,000). AID 1656;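 active = lipid droplet intensity inhibited by at least 50%, with more than 500 cells counted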
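material = mouse AML12 hepatocyte cell line, fixed after treatment | also added = 100 µM oleic acid challenge | doses = compound at 6.5 µM only | schedule = overnight exposure | technique = Image-based BODIPY and DAPI two-channel analysis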
MrgX1 agonist: agonists of human MrgX1 receptor. Q96LB2. MrgX1-HEK293 cells, Fluo-4 calcium fluorescence, agonist mode; active compounds read high. B-score at 10 µM. actives 0.44% (n = 310,000);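 active = calcium response B-score plate-corrected fluorescence ratio at least 3 library SD, with starting fluorescence B-score inside 5 SD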
Target sequence (Q96LB2 whole entry, looked up): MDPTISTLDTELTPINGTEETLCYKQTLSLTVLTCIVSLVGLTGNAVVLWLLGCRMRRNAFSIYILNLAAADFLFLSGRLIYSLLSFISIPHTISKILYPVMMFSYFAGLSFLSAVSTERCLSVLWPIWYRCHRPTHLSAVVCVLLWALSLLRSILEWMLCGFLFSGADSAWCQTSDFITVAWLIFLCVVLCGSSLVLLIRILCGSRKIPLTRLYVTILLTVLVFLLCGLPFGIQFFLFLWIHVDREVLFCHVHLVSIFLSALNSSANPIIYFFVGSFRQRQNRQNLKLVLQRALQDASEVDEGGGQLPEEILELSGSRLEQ
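Test system: HEK293 cells stably expressing human MrgX1 receptor; amount: 15,000 cells per well; doses: compound delivered in addition one of three; times: overnight plating before 1 h dye loading; detection: Fluo-4 NW calcium-flux fluorescence, kinetic read; read-out basis: B-scored fluorescence response ratio; controls: positive and negative controls per plate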
MrgX1 allo act: human MrgX1 positive allosteric modulation, primary screen | Q96LB2 | MrgX1-HEK293, Fluo-4 calcium flux, FDSS; active compounds read high | B-score at 10 µM | actives 0.63% (n = 310,000);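 active = plate-corrected calcium response at least 3 library SD above typical, normal starting fluorescence, not activating the receptor alone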;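 also: compound read alongside a low EC10 to EC30 dose of BAM8-22 agonist; peak minus trough fluorescence over baseline measured at the second addition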
MrgX1 antagonist: human MrgX1 receptor antagonism, primary screen. Q96LB2. MRGX1-HEK293 calcium flux, Fluo-4, BAM8-22 antagonism; active compounds read low. B-score at 10 µM. actives 1.3% (n = 310,000). AID 588676;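 active = calcium-response B-score plate-corrected more than 3 library SD below zero, starting fluorescence within 5 deviations, no agonist response on first addition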;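 also: peak minus trough fluorescence over baseline after final BAM8-22 challenge near maximal dose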
RGS4 block: inhibitors of human RGS4. P49798. HEK293 M3R/RGS4 inducible, Fluo-4 calcium flux; active compounds read high; triggered by carbachol at its EC20. B-score at 10 µM. actives 0.45% (n = 310,000). AID 463165;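 active = B-score, a plate-corrected calcium signal, over three deviations above library mean, with baseline fluorescence within five deviations of library mean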;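 also: RGS4 expression induced by doxycycline in cells with stable M3 receptor; B-score is computed from the integrated fluorescence ratio over baseline after carbachol; higher B-score means a larger calcium signal and so more RGS4 inhibition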
Target sequence (P49798 whole entry, looked up): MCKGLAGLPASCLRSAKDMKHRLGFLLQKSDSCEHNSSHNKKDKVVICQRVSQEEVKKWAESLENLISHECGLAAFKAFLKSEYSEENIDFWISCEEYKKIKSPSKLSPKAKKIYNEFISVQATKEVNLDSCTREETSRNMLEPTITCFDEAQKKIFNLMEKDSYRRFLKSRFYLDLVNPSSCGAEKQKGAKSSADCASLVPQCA
MrgX1 PAM conf: reconfirmed allosteric activator of human MrgX1 receptor; MrgX1-HEK293, Fluo-4 calcium fluorescence, FDSS; actives 13% (n = 1,200); shares compounds with MrgX1 allo act; activation (ratio percentage), % at 10 µM; AID 602413;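 active = ratio at least 3 SD above the weak peptide control, stable starting fluorescence, no direct agonism earlier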;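 also: compound followed by low BAM8-22 agonist challenge near EC20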
HEK293 Ca flux: MrgX1 antagonist counter-screen hit in parental HEK293 cells. shares compounds with MrgX1 antagonist. Fluo-4 calcium fluorescence, FDSS. fluorescence ratio F(max-min)/F0 at 10 µM. actives 2% (n = 4,000). AID 624111;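 active = duplicate-averaged calcium fluorescence ratio at least three times the standard deviation of buffer wells, a nonspecific response in parental cells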
HEK293 Ca counter: MrgX1 allosteric activator counter-screen hit in parental HEK293 cells; actives 0.4% (n = 4,000); AID 624114; shares compounds with MrgX1 antagonist; fluorescence ratio F(max-min)/F0 at 10 µM; parental HEK293 calcium flux, Fluo-4 fluorescence ratio; active compounds read high;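 active = calcium fluorescence ratio, averaged over duplicates, at least 3 SD of the buffer-well ratio, meaning a nonspecific response in receptor-free cells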;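 also: untransfected parental HEK293 lacking MrgX1 used as counterscreen for MrgX1 allosteric activators; fluorescence change taken during the second addition on a kinetic imager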
HEK293 Ca cntr2: MrgX1 activator counter-screen hit in parental HEK293 cells; shares compounds with MrgX1 antagonist; Fluo-4 calcium fluorescence (FDSS); active compounds read high; fluorescence ratio F(max-min)/F0 at 10 µM; actives 8.7% (n = 4,000);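 active = calcium fluorescence ratio at least three times the spread of buffer wells, meaning a non-specific response in parental cells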
* hit, by the source's call.

What do the screens show for `COc1ccc(N2CC(C(=O)Nc3cc(C)ccn3)CC2=O)cc1` (stereo not drawn)?
RGS4 act: inactive; Lipid droplet: -1.2; MrgX1 agonist: inactive; MrgX1 allo act: 8.09*; MrgX1 antagonist: inactive; RGS4 block: inactive; MrgX1 PAM conf: inactive; HEK293 Ca flux: inactive; HEK293 Ca counter: inactive; HEK293 Ca cntr2: inactive

How did O=C(O)CC(NNC(=O)c1ccccc1)C(=O)Nc1cccc([N+](=O)[O-])c1 (stereo not drawn) do in these assays?
RGS4 act: inactive; MrgX1 agonist: inactive; MrgX1 allo act: inactive; MrgX1 antagonist: inactive; RGS4 block: inactive

How did Cc1ccc(S(=O)(=O)c2c(C)nn(C(C)(C)C)c2OC(=O)C(C)C)cc1 do in these assays?
RGS4 act: inactive; Lipid droplet: 8.1; MrgX1 agonist: inactive; MrgX1 allo act: 12*; MrgX1 antagonist: inactive; RGS4 block: inactive; MrgX1 PAM conf: inactive; HEK293 Ca flux: inactive; HEK293 Ca counter: inactive; HEK293 Ca cntr2: inactive

How did COc1ccc(-c2cn3c(C)c(C(=O)N4CCCc5ccccc54)sc3n2)cc1 do in these assays?
RGS4 act: inactive; MrgX1 agonist: inactive; MrgX1 allo act: 8.03*; MrgX1 antagonist: inactive; RGS4 block: inactive; MrgX1 PAM conf: inactive; HEK293 Ca flux: inactive; HEK293 Ca counter: inactive; HEK293 Ca cntr2: inactive

Results for CC(C)(C)OC(=O)CN1C(=O)S/C(=C\c2ccc(-c3cccc(C(=O)O)c3)o2)C1=O ?
RGS4 act: inactive; Lipid droplet: 5.2; MrgX1 agonist: inactive; MrgX1 allo act: inactive; MrgX1 antagonist: inactive; RGS4 block: inactive

How did O=C(Nc1ccc(Cl)cc1)NC1CCCC1Cc1ccco1 (stereo not drawn) do in these assays?
RGS4 act: inactive; Lipid droplet: -2.3; MrgX1 agonist: inactive; MrgX1 allo act: inactive; MrgX1 antagonist: inactive; RGS4 block: inactive

Results for Cc1ccc(N2CC(C(=O)NCc3n[nH]c(=O)c4ccccc34)CC2=O)cc1 (stereo not drawn) ?
RGS4 act: inactive; MrgX1 agonist: inactive; MrgX1 allo act: inactive; MrgX1 antagonist: inactive; RGS4 block: inactive

Results for CN1CCCC(OC(=O)c2ccccc2Br)C1 (stereo not drawn) ?
RGS4 act: inactive; Lipid droplet: 18.0; MrgX1 agonist: inactive; MrgX1 allo act: 6.57*; MrgX1 antagonist: inactive; RGS4 block: inactive; MrgX1 PAM conf: inactive; HEK293 Ca flux: inactive; HEK293 Ca counter: inactive; HEK293 Ca cntr2: inactive

What do the screens show for `O=Cc1cn(CCC(=O)O)nc1-c1cccc(Cl)c1`?
RGS4 act: inactive; Lipid droplet: -9.9; MrgX1 agonist: inactive; MrgX1 allo act: inactive; MrgX1 antagonist: inactive; RGS4 block: inactive

How did CCOCCc1nn2c(=O)cc(CSCC(=O)Nc3cc(C)cc(C)c3)nc2s1 do in these assays?
RGS4 act: inactive; Lipid droplet: 12.1; MrgX1 agonist: inactive; MrgX1 allo act: inactive; MrgX1 antagonist: inactive; RGS4 block: inactive

How did Cc1cccc(NS(=O)(=O)c2c(C)nc3scc(C)n3c2=O)c1 do in these assays?
RGS4 act: inactive; Lipid droplet: -30.1; MrgX1 agonist: inactive; MrgX1 allo act: 21.1*; MrgX1 antagonist: inactive; RGS4 block: inactive; MrgX1 PAM conf: inactive; HEK293 Ca flux: inactive; HEK293 Ca counter: inactive; HEK293 Ca cntr2: inactive
